Measurements from ChEMBL document CHEMBL1142008, “Discovery and investigation of a novel class of thiophene-derived antagonists of the human glucagon receptor” (Bioorg Med Chem Lett, 2005).
Values belong to the molecule of their own block, whether it stands above or below them.

Tests used:
Glucagon receptor [1] = target: T1, Glucagon receptor (Homo sapiens, UniProt P47871); experiment: Inhibitory concentration towards binding of [125I]glucagon to the human glucagon receptor expressed in CHO cells; type: cell-based
T1 sequence (P47871 whole entry): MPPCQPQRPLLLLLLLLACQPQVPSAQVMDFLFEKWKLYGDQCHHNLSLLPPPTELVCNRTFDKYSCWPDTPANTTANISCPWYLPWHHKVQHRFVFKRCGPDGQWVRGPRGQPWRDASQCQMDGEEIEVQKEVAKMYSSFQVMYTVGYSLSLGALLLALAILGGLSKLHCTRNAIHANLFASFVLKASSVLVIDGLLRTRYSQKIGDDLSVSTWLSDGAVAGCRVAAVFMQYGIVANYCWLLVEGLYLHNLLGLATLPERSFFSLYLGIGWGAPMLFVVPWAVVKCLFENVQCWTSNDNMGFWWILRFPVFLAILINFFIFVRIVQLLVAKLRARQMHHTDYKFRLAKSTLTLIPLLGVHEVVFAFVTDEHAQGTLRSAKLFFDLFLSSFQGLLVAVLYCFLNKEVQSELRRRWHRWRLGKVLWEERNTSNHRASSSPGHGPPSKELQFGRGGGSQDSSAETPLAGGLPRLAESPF

Glucagon receptor [2] = target: T1, Glucagon receptor; experiment: Inhibition of glucagon induced cAMP accumulation in human glucagon receptor transfected CHO cells; type: functional, cell-based
Method in brief: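 Functional antagonism in CHO cells transfected with human glucagon receptor. Read-out is inhibition of glucagon-induced cAMP accumulation. Mean of at least two experiments, SD <50% of mean.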

[3] = Maximum plasma concentration measured in mouse after oral administration of 2 mg/kg
[4] = Oral bioavailability in mouse (dose 2 mg/kg); type: ADME, organism-based; details: in vivo
Method in brief: (§1)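 Mouse PK, n = 3 mice per route. Dosed both IV and PO: 1.0 mg/kg IV / 2.0 mg/kg PO for one compound, 5.0 mg/kg IV / 10.0 mg/kg PO for others. Plasma clearance, Vdss, t1/2, Cmax, dose-normalized oral AUC and F% derived.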

[5] = Plasma clearance measured in mouse after peroral administration of 2 mg/kg; n = 3; type: ADME, organism-based; design: dose 2 mg/kg, route oral; details: in vivo, po; method in brief: as §1
[6] = Steady state volume distribution measured in mouse after peroral administration of 2 mg/kg; type: ADME, organism-based; design: dose 2 mg/kg, route oral; details: in vivo, po; method in brief: as §1
[7] = Bioavailability in mouse (dose 1 mg/kg i.v.); type: ADME, organism-based; details: in vivo, iv; method in brief: as §1
[8] = Half life measured in mouse after intravenous administration of 1 mg/kg; type: ADME, organism-based; design: dose 1 mg/kg, route intravenous; details: in vivo; method in brief: as §1
[9] = Half life measured in mouse after peroral administration of 2 mg/kg; type: ADME, organism-based; design: dose 2 mg/kg, route oral; details: in vivo, po; method in brief: as §1
[10] = Steady state volume distribution measured in mouse after intravenous administration of 1 mg/kg; type: ADME, organism-based; design: dose 1 mg/kg, route intravenous; details: in vivo, read-out: Vdss; method in brief: as §1
[11] = Maximum plasma concentration measured in mouse after peroral administration of 2 mg/kg; type: ADME, organism-based; design: dose 2 mg/kg, route oral; details: po; method in brief: as §1
[12] = Plasma clearance measured in mouse after intravenous administration of 1 mg/kg; n = 3; type: ADME, organism-based; design: dose 1 mg/kg, route intravenous; details: in vivo; method in brief: as §1
[13] = Maximum plasma concentration measured in mouse after intravenous administration of 1 mg/kg; type: ADME, organism-based; design: dose 1 mg/kg, route intravenous; method in brief: as §1
Glucagon receptor [14] = target: T1, Glucagon receptor; experiment: Percent inhibition of glucagon induced cAMP accumulation in human glucagon receptor transfected CHO cells at a compound concentration of 10 uM; type: functional, cell-based
Method in brief: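 Functional antagonism in CHO cells transfected with human glucagon receptor. Read-out is inhibition of glucagon-induced cAMP accumulation. Reported as IC50, or as percent inhibition at 10 µM compound. Mean of at least two experiments, SD <50% of mean.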

IC50 (Glucagon receptor [1]): 3.82 µM
SMILES: CCC(CC)C(=O)Nc1sc2c(c1C#N)CCC(N(C)Cc1ccccc1)C2 (stereo unspecified)

IC50 (Glucagon receptor [2]): 0.059 µM | IC50 (Glucagon receptor [1]): 0.129 µM
SMILES: CCC(CC)C(=O)Nc1sc2c(c1C#N)CCC(N(Cc1ccc(Cl)cc1Cl)C(C)C)C2 (stereo unspecified)

Cmax [3]: 0.08 µM | bioavailability [4]: 9.2% | Clp [5]: 3 L/h/kg | Vdss [6]: 3.4 L/kg | bioavailability [7]: 9.2% | half-life [8]: 1.9 h | half-life [9]: 1.9 h | Vd [10]: 3.4 L/kg | Cmax [11]: 0.08 µM | IC50 (Glucagon receptor [2]): 0.063 µM | IC50 (Glucagon receptor [1]): 0.092 µM | Clp [12]: 3 L/h/kg
SMILES: CCC(CC)C(=O)Nc1sc2c(c1C#N)CCC(N(C)Cc1ccc(Cl)cc1Cl)C2 (stereo unspecified)

SMILES: CCC(C)(C)C1CCc2c(sc(NC(=O)c3ccc(Br)cc3)c2C#N)C1 (stereo unspecified)
IC50 (Glucagon receptor [1]): > 20 µM

bioavailability [4]: 36% | Clp [5]: 1.38 L/h/kg | Vdss [6]: 8.7 L/kg | bioavailability [7]: 36% | half-life [8]: 5.1 h | half-life [9]: 5.1 h | Vd [10]: 8.7 L/kg | Cmax [11]: 0.8 µM | IC50 (Glucagon receptor [2]): 0.034 µM | Cmax [13]: 0.8 µM | IC50 (Glucagon receptor [1]): 0.089 µM | Clp [12]: 1.38 L/h/kg
SMILES: CCC(CC)C(=O)Nc1sc(-c2nc(Cc3ccc(Cl)cc3Cl)no2)c(C)c1C#N

IC50 (Glucagon receptor [1]): 3.21 µM
SMILES: CCC(CC)C(=O)Nc1sc(-c2nnc(CC(C)C)o2)c(C)c1C#N

bioavailability [4]: 39% | Clp [5]: 5.04 L/h/kg | Vdss [6]: 16 L/kg | bioavailability [7]: 39% | half-life [8]: 2.7 h | half-life [9]: 2.7 h | Vd [10]: 16 L/kg | Cmax [11]: 0.8 µM | IC50 (Glucagon receptor [2]): 0.185 µM | Cmax [13]: 0.8 µM | IC50 (Glucagon receptor [1]): 0.368 µM | Clp [12]: 5.04 L/h/kg
SMILES: CCC(CC)C(=O)Nc1sc(-c2nc(CC(C)C)no2)c(C)c1C#N

IC50 (Glucagon receptor [2]): 0.158 µM | IC50 (Glucagon receptor [1]): 0.139 µM
SMILES: CCC(CC)C(=O)Nc1sc2c(c1C#N)CCC(N(C)C1CCCc3ccccc31)C2 (single isomer, unassigned; form 1)

IC50 (Glucagon receptor [2]): 0.059 µM | IC50 (Glucagon receptor [1]): 0.118 µM
SMILES: CCC(CC)C(=O)Nc1sc2c(c1C#N)CCC(N(C)C1CCCc3ccccc31)C2 (single isomer, unassigned; form 2)

IC50 (Glucagon receptor [2]): 0.041 µM | IC50 (Glucagon receptor [1]): 0.153 µM
SMILES: CCC(CC)C(=O)Nc1sc(C(=O)N(Cc2ccc(Cl)cc2Cl)C(C)C)c(C)c1C#N

IC50 (Glucagon receptor [2]): 0.129 µM | IC50 (Glucagon receptor [1]): 0.181 µM
SMILES: CCC(CC)C(=O)Nc1sc2c(c1C#N)CCC(C(C)(C)CC)C2 (stereo unspecified)

IC50 (Glucagon receptor [1]): 0.87 µM | inhibition (Glucagon receptor [14]): 38%
SMILES: CCC(CC)C(=O)Nc1sc2c(c1C(N)=O)CCC(C(C)(C)CC)C2 (stereo unspecified)
